The values that follow come from ChEMBL document CHEMBL1134217, “Addressing the stability of C-capped dipeptide efflux pump inhibitors that potentiate the activity of levofloxacin in Pseudomonas aeruginosa” (Bioorg Med Chem Lett, 2001).

Each structure is given as a SMILES string. Values after ≈ are worked out from the molar mass of the structure shown. Peptide text beside a SMILES is read from it. A value given as a limit tells only on which side of the number the result lay.

The nature of series [1]: Stability in rat serum measured as % recovery at 1 min. The following applies: read-out: Recovery. Format: ADME. An outline of the steps:
(§1)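 Compounds were incubated in rat serum at 37 °C, with a parallel incubation in H₂O as control. At each time point, 70% trichloroacetic acid and CH₃CN were added dropwise. Unchanged compound was quantified by HPLC and reported as % recovery, averaged from two or more experiments.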

Series [2] in a line: Stability in rat serum measured as % recovery at 3 min. Format: ADME. The following applies: read-out: Recovery. The gist of the method: as §1
A short description of series [3]: Stability in rat serum measured as % recovery at 5 min. Format: ADME. Particulars: read-out: Recovery. The gist of the method:
as §1

Series [4] in a line: Stability in rat serum measured as % recovery at 10 min. Format: ADME. Particulars: read-out: Recovery. An outline of the steps: as §1
Series [5] relates to Pseudomonas aeruginosa. As to the kind of experiment: Minimum inhibitory concentration required to inhibit growth of PAM 1032 strain of Pseudomonas aeruginosa that over expresses MexAB-Opr M efflux pump. It counts as functional. An outline of the steps:
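Intrinsic antibacterial activity was checked by measuring the MIC of the efflux pump inhibitor alone, without levofloxacin, against P. aeruginosa PAM 1032, which overexpresses MexAB-OprM.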

In series [6] the test system is Pseudomonas aeruginosa. As to the kind of experiment: Minimum concentration of compound required to reduce the MIC of levofloxacin 8-fold in PAM 1032 strain of Pseudomonas aeruginosa that over expresses MexAB-OprM efflux pump. It counts as functional. An outline of the steps:
(§2)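 Levofloxacin MICs were measured on PAM 1032 (MexAB-OprM overexpressor) with and without efflux pump inhibitor. MPC₈ is the lowest inhibitor concentration that cuts the levofloxacin MIC 8-fold.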

The test system of series [7] is Pseudomonas aeruginosa. As to the kind of experiment: Compound was evaluated in PAM 1032 strain of Pseudomonas aeruginosa for its effect on levofloxacin ( 10 ug/mL) potentiation. Format: functional. The gist of the method:
(§3)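 Levofloxacin MIC read against P. aeruginosa PAM 1032, a laboratory strain overexpressing the MexAB-OprM pump, with the efflux pump inhibitor held at fixed levels of […].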

Series [8] has as its system Pseudomonas aeruginosa. As to the kind of experiment: Compound was evaluated in PAM 1032 strain of Pseudomonas aeruginosa for its effect on levofloxacin ( 5 ug/mL) potentiation. Format: functional. An outline of the steps:
as §3

Series [9] relates to Pseudomonas aeruginosa. As to the kind of experiment: Compound was evaluated in PAM 1032 strain of Pseudomonas aeruginosa for its effect on levofloxacin (20 ug/mL) potentiation. Format: functional. An outline of the steps: as §3
The test system of series [10] is Pseudomonas aeruginosa. As to the kind of experiment: Compound was evaluated in PAM 1032 strain of Pseudomonas aeruginosa for its effect on levofloxacin (40 ug/mL) potentiation. Format: functional. An outline of the steps:
as §3

The subject of series [11] is Pseudomonas aeruginosa. As to the kind of experiment: Compound was evaluated in PAM 1032 strain of Pseudomonas aeruginosa for its effect on levofloxacin (ug/mL) potentiation. It counts as functional. The gist of the method:
as §3

The nature of series [12]: Stability in rat serum measured as % recovery at 2 hr. Format: ADME. The following applies: read-out: Recovery. An outline of the steps: (§4)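 Incubated at 37 °C in rat serum for the stated time, in parallel with a water control. Samples quenched dropwise with 70% trichloroacetic acid plus acetonitrile, then analysed by HPLC. Value is % recovery of unchanged compound, averaged over two or more experiments. Phe-Arg-β-naphthylamine (MC-207,110) served as positive control.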

Series [13] relates to Pseudomonas aeruginosa. As to the kind of experiment: Minimum concentration of compound required to reduce the MIC of levofloxacin 8-fold in PAM 1032 strain of Pseudomonas aeruginosa tha over expresses MexAB-Opr M efflux pump. It counts as functional. The gist of the method: as §2
Series [14] in a line: Stability in rat serum measured as % recovery at 3 mins. Format: ADME. The following applies: read-out: Recovery. The gist of the method: as §4
Series [15] in a line: Stability in rat serum measured as % recovery at 5 mins. It counts as ADME. The following applies: read-out: Recovery. An outline of the steps:
as §4

Series [16] is described as follows: Stability in rat serum measured as % recovery at 10 mins. It counts as ADME. The following applies: read-out: Recovery. An outline of the steps: as §4

As to `NCCC[C@H](NC(=O)[C@@H](N)Cc1ccccc1)C(=O)Nc1ccc2ccccc2c1`, the remaining at 1 min in series [1] was 100%. The remaining at 0.05 h in series [2] stood at 80%. For the same compound, the remaining at 5 min in series [3] was determined as 64%. The remaining at 10 min in series [4] worked out at 36%. The compound also registered an MIC with Pseudomonas aeruginosa [5] of 512 µg/mL (≈ 1270 µM). The MPC in the series on Pseudomonas aeruginosa [6] was found to be 5 µg/mL.
Turning to `CN(C(=O)[C@@H](N)Cc1ccccc1)[C@@H](CCCN)C(=O)Nc1ccc2ccccc2c1.O=C(O)C(F)(F)F.O=C(O)C(F)(F)F`, the remaining at 1 min in series [1] turned out to be 100%. In [2], the remaining at 0.05 h is 99%. The remaining at 5 min in series [3] is 100%. The remaining at 10 min in [4] turned out to be 97%. In addition, inhibition of growth in the series with Pseudomonas aeruginosa [5] (MIC) required 256 µg/mL. For the same compound, the MPC in the series on Pseudomonas aeruginosa [6] worked out at 5 µg/mL.
For the compound `NCCC[C@H](N)C(=O)N[C@@H](Cc1ccccc1)C(=O)Nc1ccc2ccccc2c1`, the remaining at 1 min in series [1] is 100%. Moreover, in [2], the remaining at 0.05 h is 87%. In addition, the remaining at 5 min in [3] is 76%. The remaining at 10 min in [4] stood at 38%. This compound had a minimum inhibitory concentration (MIC) against Pseudomonas aeruginosa [5] of 512 µg/mL (≈ 1270 µM). Also, in the series with Pseudomonas aeruginosa [6], the MPC was 10 µg/mL.
As to `NCCC[C@H](N)C(=O)N[C@@H](CCc1ccccc1)C(=O)Nc1cnc2ccccc2c1`, the minimum inhibitory concentration (MIC) with Pseudomonas aeruginosa [7] came to 0.5 µg/mL; in the series on Pseudomonas aeruginosa [8] it was 4 µg/mL; in the series on Pseudomonas aeruginosa [9], 0.06 µg/mL; with Pseudomonas aeruginosa [10], 0.015 µg/mL; in the series on Pseudomonas aeruginosa [11], 4 µg/mL. The MPC in the series with Pseudomonas aeruginosa [6] was found to be 10 µg/mL.
On to `NCCC[C@H](N)C(=O)N[C@H](CCc1ccccc1)C(=O)Nc1cnc2ccccc2c1`, for which the MIC in the series on Pseudomonas aeruginosa [7] was found to be 1 µg/mL; in the series on Pseudomonas aeruginosa [8], 2 µg/mL; in the series on Pseudomonas aeruginosa [9], 0.5 µg/mL; in the series with Pseudomonas aeruginosa [10] it was 0.125 µg/mL; in the series on Pseudomonas aeruginosa [11], 4 µg/mL. For the same compound, the MPC with Pseudomonas aeruginosa [6] worked out at 20 µg/mL.
For the compound `NCCC[C@@H](N)C(=O)N[C@H](CCc1ccccc1)C(=O)Nc1cnc2ccccc2c1`, the MIC was found to be 2 µg/mL with Pseudomonas aeruginosa [7]; 4 µg/mL in the series on Pseudomonas aeruginosa [8]; 0.125 µg/mL with Pseudomonas aeruginosa [9]; 0.125 µg/mL with Pseudomonas aeruginosa [10]; 4 µg/mL in the series with Pseudomonas aeruginosa [11]. For the same compound, the MPC in the series with Pseudomonas aeruginosa [6] was found to be 20 µg/mL.
`NCCC[C@H](NC(=O)[C@@H](N)CCc1ccccc1)C(=O)Nc1cnc2ccccc2c1`: the MIC is 0.06 µg/mL in the series with Pseudomonas aeruginosa [7]; 1 µg/mL with Pseudomonas aeruginosa [8]; 0.03 µg/mL in the series on Pseudomonas aeruginosa [9]; 0.03 µg/mL in the series on Pseudomonas aeruginosa [10]; 4 µg/mL in the series on Pseudomonas aeruginosa [11]. Further, the MPC in the series with Pseudomonas aeruginosa [6] amounted to 10 µg/mL.
With `NCCC[C@@H](N)C(=O)N[C@@H](CCc1ccccc1)C(=O)Nc1cnc2ccccc2c1`, the remaining at 1 min in [1] was 100%. Further, the remaining at 2 h in series [12] worked out at 95%. For the same compound, the remaining at 0.05 h in [2] is 98%. Besides, the remaining at 5 min in [3] is 98%. For the same compound, the remaining at 10 min in [4] came to 100%. In addition, the MIC in the series with Pseudomonas aeruginosa [5] was greater than 512 µg/mL; in the series with Pseudomonas aeruginosa [7], 0.125 µg/mL; in the series on Pseudomonas aeruginosa [8], 1 µg/mL; in the series on Pseudomonas aeruginosa [9], 0.03 µg/mL; in the series on Pseudomonas aeruginosa [10] it was 0.015 µg/mL; with Pseudomonas aeruginosa [11], 4 µg/mL. The MPC in the series on Pseudomonas aeruginosa [13] and in the series with Pseudomonas aeruginosa [6] was 10 µg/mL throughout.
Regarding `N=C(N)NCCC[C@H](NC(=O)[C@@H](N)Cc1ccccc1)C(=O)Nc1ccc2ccccc2c1` [PABETAN] (HELM PEPTIDE1{F.R.[c1ccc2cc(N[*:1])ccc2c1]}$$$$V2.0), in series [1], the remaining at 1 min stood at 100%. Further, in series [12], the remaining at 2 h amounted to 0%. For the same compound, the remaining at 0.05 h in [14] was determined as 73%. Moreover, the remaining at 5 min in series [15] was 55%. The remaining at 10 min in [16] stood at 25%. Moreover, in the series on Pseudomonas aeruginosa [5], the MIC was greater than 512 µg/mL. For the same compound, the MPC in the series on Pseudomonas aeruginosa [6] worked out at 10 µg/mL.
